Measured values published in ChEMBL document CHEMBL1147858, “Short-chain 3-ketoceramides, strong apoptosis inducers against human leukemia HL-60 cells” (Bioorg Med Chem, 2007).
Activity calls are given as the source filed them. No cut-off for these calls is given here.

Key:
Format in all cases: functional, cell-based
Settings in all cases: Homo sapiens
HL-60 [1] = assay: Antileukemic effect against HL60 cells assessed as cell survival at 1 uM after 6 hrs by MTT assay relative to C2-Cer
In short: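 Serum-free RPMI 1640 HL-60 suspension (0.4–1 × 10^6 cells/mL after two washes), […] per well; compounds added from ethanol stocks (1–20 mM), final EtOH 0.1%, vehicle control 0.1% EtOH; 6 h exposure; MTT (10 µL of 5 mg/mL) added 2 h before end; formazan dissolved with 0.04 M HCl in isopropanol.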

HL-60 [2] = assay: Effect on apoptosis in HL60 cells assessed as caspase-3 activation at 5 uM by Western blot analysis
In short: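 HL-60 cells exposed 2–6 h (also 30–90 min) to compound, ethanol vehicle (final EtOH 0.1%); cells pelleted, PBS-washed twice, lysed in urea/SDS/β-mercaptoethanol buffer, boiled 3 min, run on 14% SDS-PAGE, PVDF blot probed with rabbit polyclonal anti-caspase-3 and alkaline phosphatase-coupled goat anti-rabbit; pro- versus active caspase-3 bands read.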

HL-60 [3] = assay: Effect on apoptosis in HL60 cells assessed as mitochondrial cytochrome C release at 5 uM by Western blot analysis
In short: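 HL-60 cells (6 × 10^6 cells/mL) treated for various periods, ethanol vehicle; PBS-washed, Dounce-homogenized in HEPES/KCl/EDTA/EGTA/DTT buffer with protease inhibitors; 1000g spin removes nuclei/heavy membranes, mitochondria-rich fraction pelleted, supernatant spun at 100,000g for cytosol; both fractions immunoblotted with anti-cytochrome c.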

HL-60 [4] = assay: Induction of apoptosis in HL60 cells assessed as DNA fragmentation at 5uM
In short: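 HL-60 cells (2 × 10^6 cells/2 mL) exposed for various periods, ethanol vehicle; lysed in Tris/EDTA/0.5% Triton X-100, soluble lysate treated with RNase A (0.2 mg/mL, 1 h, 37 °C) then proteinase K (0.2 mg/mL, 50 °C, 30 min); DNA isopropanol-precipitated overnight at −20 °C, run on 2.0% agarose at 50 V, ethidium bromide stained, UV visualized.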

CCCCCCCCCCC/C=C/C=C/C(=O)[C@H](CO)NC(C)=O
Activity (HL-60 [1]): inactive
Activity (HL-60 [2]): Active
Activity (HL-60 [3]): Active

CCCCCCCCCCCCC/C=C/C(=O)[C@H](COC)NC(C)=O
Activity (HL-60 [1]): Active
Activity (HL-60 [4]): Active
Activity (HL-60 [2]): Active
Activity (HL-60 [3]): Active

CCCCCCCCCCCCC/C=C/C(=O)[C@H](CO)NC(C)=O
Activity (HL-60 [1]): Active
Activity (HL-60 [4]): Active
Activity (HL-60 [2]): Active
Activity (HL-60 [3]): Active
